From ChEMBL document CHEMBL2321876
Calls of active or inactive are those of the source. How the calls were made is not given here.

Tests used:
Acinetobacter baumannii [1] = assay: Antibacterial activity against Acinetobacter baumannii ATCC 19606 using iron-replete M9 minimal media after 15 hrs by broth microdilution assay; format: functional, organism-based; conditions: ATCC 19606 = CIP 70.34 = JCM 6841
Outline: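 ATCC 19606 grown overnight at 30 °C on LB agar, washed twice in dipyridyl-containing M9/casamino acids medium, then diluted to A600 0.0003 in M9 minimal medium with 0.2% casamino acids plus 200 μM FeCl3. Inhibitors from DMSO at 100 μM final, in triplicate. Controls were tetracycline (100 ng/mL) and 1% DMSO. Incubated at 30 °C, A600 measured at 15 h.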

Acinetobacter baumannii [2] = assay: Antibacterial activity against Acinetobacter baumannii ATCC 19606 using iron-deficient M9 minimal media after 15 hrs by broth microdilution assay; format: functional, organism-based; conditions: ATCC 19606 = CIP 70.34 = JCM 6841
Outline: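 ATCC 19606 grown overnight at 30 °C on LB agar, washed twice and resuspended in M9 minimal medium with 0.2% casamino acids and 200 μM dipyridyl. Inoculated at A600 0.0003 in this medium plus 1 μM FeCl3. Inhibitors from DMSO at 100 μM final, in triplicate. Tetracycline (100 ng/mL) and 1% DMSO as controls. Incubated at 30 °C; A600 read at 15 h.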

[3] = Displacement of Fl-Sal-AMS from Mycobacterium tuberculosis MbtA expressed in Escherichia coli after 30 mins by fluorescence polarization assay
[4] = Displacement of Fl-Sal-AMS from Acinetobacter baumanni BasE expressed in Escherichia coli after 30 mins by fluorescence polarization assay; set-up: species or system Acinetobacter baumannii

| Structure (SMILES) | Activity (Acinetobacter baumannii [1]) | Activity (Acinetobacter baumannii [2]) | Kd [3] | Kd ([4]; read-out: Kd) | Kd [4] |
| --- | --- | --- | --- | --- | --- |
| O=C(O)c1cc(-c2ccc(F)cc2F)nc2c1cnn2Cc1ccncc1 | inactive | inactive | 8000 nM | 42.6 nM |  |
| COc1ccc(Cn2ncc3c(C(=O)O)cc(-c4ccccc4)nc32)cc1 | inactive | inactive |  | > 100000 nM |  |
| CCCCCCCCOc1ccc(-c2cc(C(=O)O)c3cnn(Cc4ccncc4)c3n2)cc1 | inactive | inactive | > 50000 nM | 191 nM |  |
| Nc1ccc(-c2cc(C(=O)O)c3cnn(Cc4ccncc4)c3n2)cc1 | inactive | inactive | 4080 nM | 78.2 nM |  |
| O=C(O)c1cc(NCCCO)nc2c1cnn2Cc1ccncc1 | inactive | inactive | 97700 nM | 2460 nM |  |
| O=C(O)c1cc(-c2ccccc2)cc2c1cnn2Cc1ccncc1 | inactive | inactive | 27600 nM | 84.8 nM |  |
| O=C(O)c1cc(-c2cn[nH]c2)nc2c1cnn2Cc1ccncc1 | inactive | inactive | 27900 nM | 2300 nM |  |
| COc1ccc(COc2ccc(-c3cc(C(=O)O)c4cnn(Cc5ccncc5)c4n3)cc2)cc1 | inactive | inactive | 5800 nM | 44.5 nM |  |
| O=C(O)c1ccc(-c2cc(C(=O)O)c3cnn(Cc4ccncc4)c3n2)cc1 | inactive | inactive | 6100 nM | 776 nM |  |
| O=C(O)c1cc(-c2ccc(C(F)(F)F)cc2)nc2c1cnn2Cc1ccncc1 | inactive | inactive |  |  |  |
| O=C(O)c1cc(-c2cncnc2)nc2c1cnn2Cc1ccncc1 | inactive | inactive | 13600 nM | 583 nM |  |
| O=C(O)c1cc(-c2ccc(F)cc2)nc2c1cnn2Cc1ccncc1 | inactive | inactive | 1890 nM | 28 nM |  |
| O=C(O)c1cc(-c2cccc(-c3ccccc3)c2)nc2c1cnn2Cc1ccncc1 | inactive | inactive | 3600 nM | 164 nM |  |
| CCNC(=O)c1cc(-c2ccccc2)nc2c1cnn2Cc1ccncc1 | inactive | inactive | > 50000 nM | 908 nM |  |
| CSc1ccc(-c2cc(C(=O)O)c3cnn(Cc4ccncc4)c3n2)cc1 | inactive | inactive |  |  |  |
| CCCCCCCCCCCCCCCCOc1ccc(-c2cc(C(=O)O)c3cnn(Cc4ccncc4)c3n2)cc1 | inactive | inactive |  |  | ND(Insoluble) |
| Cc1cccc(-c2cc(C(=O)O)c3cnn(Cc4ccncc4)c3n2)c1 | inactive | inactive | 7400 nM | 158 nM |  |
| O=C(NC1CC1)c1cc(-c2ccccc2)nc2c1cnn2Cc1ccncc1 | inactive | inactive | > 100000 nM | 150 nM |  |
| O=C(O)c1cc(-c2cc3ccccc3s2)nc2c1cnn2Cc1ccncc1 | inactive | inactive |  |  |  |

| Structure (SMILES) | Activity (Acinetobacter baumannii [1]) | Activity (Acinetobacter baumannii [2]) | Kd [3] | Kd ([4]; read-out: Kd) | Kd [4] |
| --- | --- | --- | --- | --- | --- |
| CC(C)n1ncc2c(C(=O)O)cc(-c3ccccc3)nc21 | inactive | inactive |  | > 500000 nM |  |
| Cc1ccccc1-c1cc(C(=O)O)c2cnn(Cc3ccncc3)c2n1 | inactive | inactive | > 100000 nM | 2150 nM |  |
| O=C(O)c1cc(-c2cncc3ccccc23)nc2c1cnn2Cc1ccncc1 | inactive | inactive | > 100000 nM | 7730 nM |  |
| Cc1ccsc1-c1cc(C(=O)O)c2cnn(Cc3ccncc3)c2n1 | inactive | inactive | 19200 nM | 340 nM |  |
| O=C(O)c1cc(-c2ccccc2)nc2[nH]ncc12 | inactive | inactive |  | > 100000 nM |  |
| O=C(O)c1cc(-c2ccccc2)nc2c1cnn2Cc1cccnc1 | inactive | inactive |  | > 100000 nM |  |
| O=C(O)c1cc(-c2ccccc2)cc2nn(Cc3ccncc3)cc12 | inactive | inactive | 58000 nM | 66400 nM |  |
| O=C(O)c1cc(/C=C/c2ccccc2)nc2c1cnn2Cc1ccncc1 | inactive | inactive | 5100 nM | 280 nM |  |
| O=C(O)c1cc(-c2cccc(Cl)c2)nc2c1cnn2Cc1ccncc1 | inactive | inactive | 4600 nM | 26 nM |  |
| O=C(O)c1cc(C#Cc2ccccc2)nc2c1cnn2Cc1ccncc1 | inactive | inactive | 3000 nM | 421 nM |  |
| O=C(O)c1cc(N2CCOCC2)nc2c1cnn2Cc1ccncc1 | inactive | inactive | 29100 nM | 1450 nM |  |
| Nc1cc(-c2ccccc2)nc2c1cnn2Cc1ccncc1 | inactive | inactive | 36400 nM | 200 nM |  |
| CC(=O)c1ccc(-c2cc(C(=O)O)c3cnn(Cc4ccncc4)c3n2)cc1 | inactive | inactive |  |  |  |
| O=C(O)c1cc(-c2ccc3[nH]ccc3c2)nc2c1cnn2Cc1ccncc1 | inactive | inactive | 2900 nM | 61.8 nM |  |
| O=C(O)c1cc(-c2ccccc2)cc2c1ccn2Cc1ccncc1 | inactive | inactive | 161000 nM | 52200 nM |  |
| CN(C)C(=O)c1cc(-c2ccccc2)nc2c1cnn2Cc1ccncc1 | inactive | inactive | > 50000 nM | 334 nM |  |
| COc1cc(-c2cc(C(=O)O)c3cnn(Cc4ccncc4)c3n2)ccc1C(=O)O | inactive | inactive | 49900 nM | 1700 nM |  |
| Cc1ccc(-c2cc(C(=O)O)c3cnn(Cc4ccncc4)c3n2)cc1 | inactive | inactive | 1440 nM | 212 nM |  |
| O=C(O)c1cc(-c2cccc(O)c2)nc2c1cnn2Cc1ccncc1 | inactive | inactive | 7670 nM | 124 nM |  |

| Structure (SMILES) | Activity (Acinetobacter baumannii [1]) | Activity (Acinetobacter baumannii [2]) | Kd [3] | Kd ([4]; read-out: Kd) | Kd [4] |
| --- | --- | --- | --- | --- | --- |
| O=C(O)c1cc(-c2ccco2)nc2c1cnn2Cc1ccncc1 | inactive | inactive | 19500 nM | 342 nM |  |
| CCCNC(=O)c1cc(-c2ccccc2)nc2c1cnn2Cc1ccncc1 | inactive | inactive | > 50000 nM | 249 nM |  |
| O=C(O)c1cc(-c2ccc(-c3ccc(Cl)nc3)nc2)nc2c1cnn2Cc1ccncc1 | inactive | inactive |  |  |  |
| N#Cc1ccc(-c2cc(C(=O)O)c3cnn(Cc4ccncc4)c3n2)cc1 | inactive | inactive |  |  |  |
| O=C(O)c1cc(-c2ccccc2)nc2c1cnn2Cc1ccco1 | inactive | inactive |  | > 100000 nM |  |
| O=C(O)c1cc(-c2ccc(-c3ccc(Br)cc3)cc2)nc2c1cnn2Cc1ccncc1 | inactive | inactive | 19700 nM | 181 nM |  |
| O=C(O)c1cc(-c2ccc(-c3ccccc3)cc2)nc2c1cnn2Cc1ccncc1 | inactive | inactive | 3500 nM | 125 nM |  |
| CC(=O)c1ccc(-c2cc(C(=O)O)c3cnn(Cc4ccncc4)c3n2)s1 | inactive | inactive |  |  |  |
| O=C(O)c1cc(-c2ccc([N+](=O)[O-])cc2)nc2c1cnn2Cc1ccncc1 | inactive | inactive |  |  |  |
| O=C(O)c1cc(-c2ccc(Cl)cc2)nc2c1cnn2Cc1ccncc1 | inactive | inactive |  |  |  |
| O=C(O)c1cc(-c2ccc(Br)cc2)nc2c1cnn2Cc1ccncc1 | inactive | inactive |  |  |  |
| COc1ccc(Cn2ncc3c(C(=O)O)cc(Nc4ccccc4)nc32)cc1 | inactive | inactive |  | > 100000 nM |  |
| CCn1ncc2c(C(=O)O)cc(-c3ccccc3)nc21 | inactive | inactive |  | > 500000 nM |  |
| O=C(O)c1cc(-c2ccccc2)nc2c1cnn2Cc1ccccc1 | inactive | inactive |  | > 100000 nM |  |
| O=C(O)c1cc(-c2ccc(Cl)nc2)nc2c1cnn2Cc1ccncc1 | inactive | inactive |  |  |  |
| O=c1cc(-c2ccccc2)[nH]c2c1cnn2Cc1ccncc1 | inactive | inactive |  | > 100000 nM |  |
| O=C(O)c1cc(=O)[nH]c2c1cnn2Cc1ccncc1 | inactive | inactive |  | > 100000 nM |  |
| CS(=O)(=O)c1ccc(-c2cc(C(=O)O)c3cnn(Cc4ccncc4)c3n2)cc1 | inactive | inactive |  |  |  |
| O=C(O)c1ccc(-c2cc(C(=O)O)c3cnn(Cc4ccncc4)c3n2)cc1O | inactive | inactive |  |  |  |
